How the values were obtained:
Assay in all cases: BRET ratio titration, purified sensor
Type in all cases: binding
tVYN-NtΔ (NtYcgRΔ) = settings: read-out: KD(nM)^a; 3 nM sensor; pH 7.2, 100 mM KCl, 10 mM DTT, 0.1% BSA, 28 °C; Hill fit
How it was run: (§1)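 Coelenterazine-h substrate (60 μM in HEPES/KCl/300 mM ascorbate, pre-equilibrated ≥30 min at RT) added, 20 μL into 100 μL. Emission read at 460 and 530 nm, 28 °C, every 30 s for 10 min. BRET ratio taken at 2 min.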

tVYN-Nt (NtYcgR) = settings: read-out: KD(nM)^a; 3 nM sensor; pH 7.2, 100 mM KCl, 10 mM DTT, 0.1% BSA, 28 °C; Hill fit
How it was run: as §1

VYN-Ec (EcYcgR) = biological target: T1, VYN-Ec (EcYcgR) (Escherichia coli, UniProt P76010)
T1 sequence (P76010 1-244): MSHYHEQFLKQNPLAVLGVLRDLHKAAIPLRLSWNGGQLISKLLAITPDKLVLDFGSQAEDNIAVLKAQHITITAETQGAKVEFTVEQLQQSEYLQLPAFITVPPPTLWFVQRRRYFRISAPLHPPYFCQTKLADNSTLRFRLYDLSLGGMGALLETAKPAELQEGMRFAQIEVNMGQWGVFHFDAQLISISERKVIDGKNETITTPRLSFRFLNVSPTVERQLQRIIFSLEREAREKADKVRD
How it was run: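 Coelenterazine-h prepared at 60 μM in HEPES/KCl/300 mM ascorbate (≥30 min RT), then added. Emission at 460 and 530 nm read at 30 s intervals for 10 min, 28 °C; BRET ratio taken 2 min post-substrate.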

Vcp229-Nt (NtYcgR) = settings: read-out: KD(nM)^a; 3 nM sensor; pH 7.2, 100 mM KCl, 10 mM DTT, 0.1% BSA, 28 °C; Hill fit
How it was run: as §1

tVYN-Tb (TbYcgR) = settings: read-out: KD(nM)^a; 3 nM sensor; pH 7.2, 100 mM KCl, 10 mM DTT, 0.1% BSA, 28 °C; Hill fit
How it was run: as §1

VYN-Tb (TbYcgR) = settings: read-out: KD(nM)^a; 3 nM sensor; pH 7.2, 100 mM KCl, 10 mM DTT, 0.1% BSA, 28 °C; Hill fit
How it was run: as §1

Vcp157-Cp (CpYcgR) = settings: read-out: KD(nM)^a; 3 nM sensor; pH 7.2, 100 mM KCl, 10 mM DTT, 0.1% BSA, 28 °C; Hill fit
How it was run: as §1

Vcp173-Nt (NtYcgR) = settings: read-out: KD(nM)^a; 3 nM sensor; pH 7.2, 100 mM KCl, 10 mM DTT, 0.1% BSA, 28 °C; Hill fit
How it was run: as §1

VYN-Nt (NtYcgR) = settings: read-out: KD(nM)^a; 3 nM sensor; pH 7.2, 100 mM KCl, 10 mM DTT, 0.1% BSA, 28 °C; Hill fit
How it was run: as §1

Nc1nc2c(ncn2[C@@H]2O[C@@H]3COP(=O)(O)O[C@H]4[C@@H](O)[C@H](n5cnc6c(=O)[nH]c(N)nc65)O[C@@H]4COP(=O)(O)O[C@H]3[C@H]2O)c(=O)[nH]1 [c-di-GMP] showed a Kd (tVYN-NtΔ (NtYcgRΔ)) of 54 ± 4 nM, a Kd (tVYN-Nt (NtYcgR)) of 20 ± 1 nM and a Kd (VYN-Ec (EcYcgR)) of 50 ± 4 nM. For the same compound, the Kd (Vcp229-Nt (NtYcgR)) was 14 ± 1 nM, the Kd (tVYN-Tb (TbYcgR)) was 12 ± 1 nM and the Kd (VYN-Tb (TbYcgR)) was 8 ± 0.4 nM. The Kd (Vcp157-Cp (CpYcgR)) was 96 ± 6 nM, the Kd (Vcp173-Nt (NtYcgR)) was 17 ± 4 nM and the Kd (VYN-Nt (NtYcgR)) was 14 ± 4 nM.

Reference: article PMC7233196 (ACS chemical biology, 2020)
